Data on 3 molecules can be found in ChEMBL document CHEMBL2331334, “Hybrid furoxanyl N-acylhydrazone derivatives as hits for the development of neglected diseases drug candidates” (Eur J Med Chem, 2013).

Structures are written as SMILES. pIC50: −log10 of the molar value. Values after ≈ are worked out from the molar mass of the structure shown.

Data set [1] is described as follows: Cytotoxicity against mouse J774.1 cells assessed as cell viability after 48 hrs by MTT assay. The class given is cell-based. To be noted: J774.1, 48 h. The method in brief: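 J774.1 macrophages in DMEM with 4 mM L-glutamine and 10% heat-inactivated FCS, 5×10^4 cells/well, attached 48 h at 37 °C, 5% CO2. Exposed 48 h to compounds (12.5–400.0 µM) or vehicle. MTT 0.1 mg/mL final, 3 h at 37 °C; formazan dissolved in DMSO/glycine buffer pH 10.5, A560. IC50 by linear regression versus solvent control.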

For data set [2], the system named is Trypanosoma cruzi. Briefly: Trypanosomicidal activity against amastigote stage of Trypanosoma cruzi Tulahuen C4 transfected with beta-D-galactosidase infected in african green monkey Vero cells assessed as growth inhibition incubated 5 days prior to beta-D-galactopyranoside addition measured after 4 to 5 hrs by colorimetric assay. The class given is functional, organism-based. The method in brief: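 VERO monolayer in phenol red-free RPMI 1640 with 10% FCS, infected with 5×10^4 LacZ-transfected Tulahuen C4 trypomastigotes/well, 24 h at 37 °C, 5% CO2. Compounds added for 5 days. CPRG substrate added, 4–5 h at 37 °C, A570. Actives (>50% inhibition) retested in duplicate at 10.0–0.16; IC50 by logarithmic regression versus untreated control.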

Data set [3] is described as follows: Selectivity index, ratio of IC50 for african green monkey Vero cells to IC50 for amastigote stage of Trypanosoma cruzi Tulahuen C4. The class given is toxicity, cell-based. The settings on record: read-out: Ratio IC50.
The nature of data set [4]: Selectivity index, ratio of IC50 for mouse J774.1 cells to IC50 for amastigote stage of Trypanosoma cruzi Tulahuen C4. The class given is toxicity. The settings on record: read-out: Ratio IC50.
Data set [5] in a line: Aqueous stability of the compound in acetate buffer at pH 5 at 1 mM after 24 hrs by spectrophotometric analysis. The class given is physicochemical. The settings on record: pH 5, 24 h, 1000 µM. In a few lines: (§1)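 Compound from DMSO stock, 1 mM final in aqueous buffer (KCl·HCl pH 2, acetate pH 5, Tris·HCl pH 7.4 or 8.3), incubated 37 °C for 24 h. Absorbance spectrum 250–450 nm compared with a freshly prepared, unincubated solution. TLC of ethyl acetate extracts to confirm or exclude decomposition products.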

Data set [6] relates to Salmonella typhimurium. Briefly: Mutagenicity in Salmonella typhimurium TA98 at 150 ug/plate in absence of S9 fraction. The settings on record: salmonella enterica subsp. enterica serovar typhimurium. The class given is toxicity, organism-based. The method in brief: (§2)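 Direct plate incorporation with S. typhimurium TA98 on minimal glucose agar (Vogel-Bonner E, 40% glucose). Compounds in DMSO assayed in triplicate at doses starting from the highest non-toxic dose, with or without Aroclor-treated mouse liver S9. Controls: DMSO, 4-nitro-o-phenylenediamine (−S9), 2-aminofluorene (+S9). Revertants counted manually; mutagenic if ≥2× negative control at two consecutive doses.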

The nature of data set [7]: Aqueous stability of the compound in Tris.HCl buffer at pH 8.3 at 1 mM after 24 hrs by spectrophotometric analysis. The class given is physicochemical. To be noted: pH 8.3, 24 h, 1000 µM. The method in brief: as §1
Data set [8] in a line: Aqueous stability of the compound in KCl.HCl buffer at pH 2 at 1 mM after 24 hrs by spectrophotometric analysis. The class given is physicochemical. To be noted: pH 2, 24 h, 1000 µM. The method in brief: as §1
Data set [9] is described as follows: Selectivity index, ratio of IC50 for mouse J774.1 cells to MIC for Mycobacterium tuberculosis H37Rv. Type of data set: functional. In a few lines: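 Cytotoxicity: J774.1 macrophages in DMEM with 4 mM L-glutamine and 10% heat-inactivated FCS, seeded at 5 × 10^4/well, attached 48 h at 37 °C, 5% CO2. Exposed 48 h to 12.5–400.0 µM compound or vehicle. MTT at 0.1 mg/mL final for 3 h, formazan dissolved in DMSO/glycine buffer pH 10.5, A560 read. IC50 by linear regression, divided by the MIC against the same MTB strain.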

Data set [10] is described as follows: Aqueous stability of the compound in Tris.HCl buffer at pH 7.4 at 1 mM after 24 hrs by spectrophotometric analysis. Type of data set: physicochemical. The settings on record: pH 7.4, 24 h, 1000 µM. The method in brief: as §1
Data set [11] concerns Trypanosoma cruzi. Briefly: Trypanosomicidal activity against axenic epimastigote stage of Trypanosoma cruzi Tulahuen 2 assessed as growth inhibition. The class given is functional, organism-based. In a few lines:
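Tulahuen 2 epimastigotes grown axenically at 28 °C in BHI-tryptose with 5% FCS, harvested late log phase, 3×10^6/mL in 24-well plates. Compound added from DMSO stock (≤1% DMSO). Growth as A590 at day 0 and day 5; % inhibition from blank-corrected absorbances; ID50 = concentration halving absorbance relative to untreated controls.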

Data set [12] deals with Plasma. Briefly: Metabolic stability in human plasma at pH 3 at 40 uM after 3 hrs. Type of data set: ADME, cell-free. The settings on record: pH 3, 3 h.
Data set [13] deals with Mycobacterium tuberculosis. Briefly: Antimycobacterial activity against Mycobacterium tuberculosis H37Rv assessed as growth inhibition after 5 days by MTT assay. Type of data set: functional. To be noted: 120 h. The method in brief:
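MTB inoculum made from 20–30-day slant growth in Tween 80/0.2% BSA, adjusted to McFarland No. 1, then diluted in 7H9GC broth (Middlebrook 7H9, glycerol, Casitone, OADC). Final inoculum about 1.2 × 10^6 CFU/mL. Compounds taken from DMSO stock to final 0.4–25 in broth, with a DMSO control. Plates run 5 days at 37 °C, then tetrazolium (MTT)–Tween 80 added for a further 24 h at 37 °C. Read-out is MIC.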

Data set [14] concerns Salmonella typhimurium. Briefly: Mutagenicity in Salmonella typhimurium TA98 at 150 ug/plate in presence of S9 fraction. Type of data set: toxicity, organism-based. The settings on record: salmonella enterica subsp. enterica serovar typhimurium. In a few lines: as §2
A short description of data set [15]: Cytotoxicity against mouse J774.1 cells assessed as cell viability after 72 hrs by MTT assay. Type of data set: cell-based. To be noted: J774.1, 72 h.
Data set [16] in a line: Selectivity index, ratio of IC50 for mouse J774.1 cells to IC50 for axenic amastigote stage of Leishmania amazonensis MHOM/BR/76/LTB-012. The class given is toxicity. To be noted: read-out: Ratio IC50.
For data set [17], the system named is Salmonella typhimurium. Put plainly: Mutagenicity in Salmonella typhimurium TA98 at 4.9 to 400 ug/plate in presence of S9 fraction. To be noted: salmonella enterica subsp. enterica serovar typhimurium. The class given is toxicity, organism-based. In a few lines: as §2
Data set [18] concerns Salmonella typhimurium. Briefly: Mutagenicity in Salmonella typhimurium TA98 at 4.9 to 400 ug/plate in absence of S9 fraction. Type of data set: toxicity, organism-based. The settings on record: salmonella enterica subsp. enterica serovar typhimurium. In a few lines: as §2

One may read the pIC50 as the IC50 on a negative log10 scale, so that one unit is a factor of ten. As usually defined, the MIC is the smallest concentration in the dilution series that meets the test's criterion for growth inhibition.

Regarding `O=C(N/N=C/c1ccc2no[n+]([O-])c2c1)c1ccncc1`, the negative logarithm of the IC50 (pIC50) in data set [1] was 3.87; in data set [2], 5.25; in [11], 4.48. For the same molecule, the selectivity ratio in [3] amounted to 2.5; in data set [4], 24. Moreover, the Stability result in data set [5], in [7], in data set [8], in data set [10] and in data set [12] was “Stable” throughout. Besides, the Activity result in data set [6] and in data set [14] was “Toxic” each time. Further, the “Selectivity Index” value in data set [9] is 385. In addition, the MIC in data set [13] came to 0.35 µM (≈ 0.0991 µg/mL).

For the molecule `C[C@@H]1[C@H](O)[C@@H](C)/C=C/C=C/C=C/C=C/C=C/C=C/C=C/[C@H](O[C@@H]2O[C@H](C)[C@@H](O)[C@H](N)[C@@H]2O)C[C@@H]2O[C@](O)(C[C@@H](O)C[C@@H](O)[C@H](O)CC[C@@H](O)C[C@@H](O)CC(=O)O[C@H]1C)C[C@H](O)[C@H]2C(=O)O` [AMPHOTERICIN B], in data set [15], the pIC50 is 6.28. Moreover, the selectivity ratio in data set [16] was 4.7.

On to `O=C(N/N=C/c1c(-c2ccccc2)no[n+]1[O-])c1ccncc1`, for which the pIC50 in [1] was below 3.40; in data set [2] it was 5.19; in [11], 4.96. Besides, the figures for the selectivity ratio in data set [3] and in data set [4] were 2.5 and above 63, respectively. For the same molecule, the Stability result in data set [5], in [7], in [8], in data set [10] and in data set [12] was “Stable” in each case. Besides, the “Selectivity Index” value in data set [9] was above 667. The Activity entry in data set [17] and in [18] was “Non-toxic” each time. Besides, in data set [13], the MIC is 0.6 µM (≈ 0.186 µg/mL).
